Active and inactive are the calls of the source. No cut-off for these calls is given here.
How the values were obtained:
Mythimna separata [1] = assay: In vivo insecticidal activity against pre-third-instar larval stage of Mythimna separata (Oriental armyworm) in corn leaves assessed as reduction in larval movement at 1 mg/ml treated for 3 secs before larval infestation on corn leaves measured after 24 hr by leaf-dipping method; format: functional, organism-based
In short: (§1)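 Leaf-dipping bioassay on pre-third-instar Mythimna separata larvae, with compounds applied at 1 mg/mL. Toosendanin, a commercial insecticide from Melia azedarach, served as the positive control.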

Mythimna separata [2] = assay: In vivo insecticidal activity against pre-third-instar larval stage of Mythimna separata (Oriental armyworm) in corn leaves assessed as inhibition of adult emergence at 1 mg/ml treated for 3 secs before larval infestation on corn leaves by leaf-dipping method; format: functional, organism-based; in short: as §1
Mythimna separata [3] = assay: In vivo insecticidal activity against pre-third-instar larval stage of Mythimna separata (Oriental armyworm) in corn leaves assessed as induction of loss of body liquid at 1 mg/ml treated for 3 secs before larval infestation on corn leaves measured after 48 hr by leaf-dipping method; format: functional, organism-based; in short: as §1
Mythimna separata [4] = assay: In vivo insecticidal activity against pre-third-instar larval stage of Mythimna separata (Oriental armyworm) in corn leaves assessed as corrected mortality rate at 1 mg/ml treated for 3 secs before larval infestation on corn leaves measured after 20 days by leaf-dipping method; format: functional; conditions: 480 h; in short: as §1
Mythimna separata [5] = assay: In vivo insecticidal activity against pre-third-instar larval stage of Mythimna separata (Oriental armyworm) in corn leaves assessed as induction of molting to abnormal pupae at 1 mg/ml treated for 3 secs before larval infestation on corn leaves measured after 48 hr by leaf-dipping method; format: functional, organism-based; in short: as §1
Mythimna separata [6] = assay: In vivo insecticidal activity against pre-third-instar larval stage of Mythimna separata (Oriental armyworm) in corn leaves assessed as corrected mortality rate at 1 mg/ml treated for 3 secs before larval infestation on corn leaves measured after 10 days by leaf-dipping method; format: functional; conditions: 240 h; in short: as §1
Mythimna separata [7] = assay: In vivo insecticidal activity against pre-third-instar larval stage of Mythimna separata (Oriental armyworm) in corn leaves assessed as inhibition of larval pupation at 1 mg/ml treated for 3 secs before larval infestation on corn leaves by leaf-dipping method; format: functional, organism-based; in short: as §1
Mythimna separata [8] = assay: In vivo insecticidal activity against pre-third-instar larval stage of Mythimna separata (Oriental armyworm) in corn leaves assessed as corrected mortality rate at 1 mg/ml treated for 3 secs before larval infestation on corn leaves measured after 30 days by leaf-dipping method; format: functional; conditions: 720 h; in short: as §1
Mythimna separata [9] = assay: In vivo insecticidal activity against pre-third-instar larval stage of Mythimna separata (Oriental armyworm) in corn leaves assessed as induction of larval immobility at 1 mg/ml treated for 3 secs before larval infestation on corn leaves measured after 48 hr by leaf-dipping method; format: functional, organism-based; in short: as §1

Structure (SMILES) | Activity (Mythimna separata [1]) | Activity (Mythimna separata [2]) | Activity (Mythimna separata [3]) | mortality at 1000 µg/mL (Mythimna separata [4]) | Activity (Mythimna separata [5]) | mortality at 1000 µg/mL (Mythimna separata [6]) | Activity (Mythimna separata [7]) | mortality at 1000 µg/mL (Mythimna separata [8]) | Activity (Mythimna separata [9])
COc1cc([C@@H]2c3cc4c(cc3C[C@H]3COC(=O)[C@@H]32)OCO4)cc(OC)c1OS(=O)(=O)c1ccc(Br)cc1 | Active | Active | Active | 31% | Active | 20% | Active | 50% | Active
CCc1ccc(S(=O)(=O)Oc2c(OC)cc([C@@H]3c4cc5c(cc4C[C@H]4COC(=O)[C@@H]43)OCO5)cc2OC)cc1 | Active | Active | Active | 27.6% | Active | 13.3% | Active | 35.7% | Active
COc1cc([C@@H]2c3cc4c(cc3C[C@H]3COC(=O)[C@@H]32)OCO4)cc(OC)c1OS(=O)(=O)c1ccc(Cl)c([N+](=O)[O-])c1 | Active | Active | Active | 20.7% | Active | 3.3% | Active | 42.9% | Active
COc1ccc(S(=O)(=O)Oc2c(OC)cc([C@@H]3c4cc5c(cc4C[C@H]4COC(=O)[C@@H]43)OCO5)cc2OC)cc1 | Active | Active | Active | 37.9% | Active | 33.3% | Active | 46.4% | Active
CC(=O)O[C@@H]1C[C@H](O)[C@@]23CO[C@@H](O)[C@]1(C)[C@@H]2C[C@@H](O)[C@]1(C)[C@@H]3C(=O)[C@H](OC(C)=O)[C@@]2(C)[C@H](c3ccoc3)C[C@H]3O[C@]321 [TOOSENDANIN] |  |  |  | 34.5% |  | 30% |  | 46.4% | 
COc1cc([C@@H]2c3cc4c(cc3C[C@H]3COC(=O)[C@@H]32)OCO4)cc(OC)c1OS(=O)(=O)c1ccc(C)cc1 | Active | Active | Active | 10.3% | Active | 3.3% | Active | 21.4% | Active
COc1cc([C@@H]2c3cc4c(cc3C[C@H]3COC(=O)[C@@H]32)OCO4)cc(OC)c1OC [DESOXYPODOPHYLLOTOXIN] | Active | Active | Active | 20.7% | Active | 16.7% | Active | 39.3% | Active
COc1cc([C@@H]2c3cc4c(cc3C[C@H]3COC(=O)[C@@H]32)OCO4)cc(OC)c1OS(=O)(=O)c1ccc(Cl)cc1 | Active | Active | Active | 10.3% | Active | 10% | Active | 25% | Active
COc1cc([C@@H]2c3cc4c(cc3C[C@H]3COC(=O)[C@@H]32)OCO4)cc(OC)c1OS(=O)(=O)c1ccccc1 | Active | Active | Active | 13.8% | Active | 16.7% | Active | 35.7% | Active
COc1cc([C@@H]2c3cc4c(cc3C[C@H]3COC(=O)[C@@H]32)OCO4)cc(OC)c1OS(=O)(=O)c1cccc([N+](=O)[O-])c1 | Active | Active | Active | 27.6% | Active | 26.7% | Active | 60.7% | Active
COc1cc([C@@H]2c3cc4c(cc3C[C@H]3COC(=O)[C@@H]32)OCO4)cc(OC)c1O [4'-DEMETHYLDEOXYPODOPHYLLOTOXIN] | Active | Active | Active | 13.8% | Active | 10% | Active | 21.4% | Active
